Reference: ChEMBL document CHEMBL3414472, “Synthesis, SAR, and series evolution of novel oxadiazole-containing 5-lipoxygenase activating protein inhibitors: discovery of 2-[4-(3-{(r)-1-[4-(2-amino-pyrimidin-5-yl)-phenyl]-1-cyclopropyl-ethyl}-[1,2,4]oxadiazol-5-yl)-pyrazol-1-yl]-N,N-dimethyl-acetamide (BI 665915)” (J Med Chem, 2015)
In brackets after ≈: the same amount, converted by molar mass.

Legend:
[1] = biological target: T1, Arachidonate 5-lipoxygenase-activating protein (Homo sapiens, UniProt P20292); assay: Inhibition of FLAP in calcimycin-stimulated human whole blood assessed as inhibition of LTB4 synthesis preincubated for 15 mins followed by calcimycin stimulation measured after 30 mins
T1 sequence (P20292 whole entry): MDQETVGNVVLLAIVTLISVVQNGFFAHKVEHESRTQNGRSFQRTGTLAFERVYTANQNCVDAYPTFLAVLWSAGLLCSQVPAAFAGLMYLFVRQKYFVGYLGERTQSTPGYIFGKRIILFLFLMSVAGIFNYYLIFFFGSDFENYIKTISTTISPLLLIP
Procedure, shortened: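 Heparinized human volunteer blood preincubated with compound 15 min at 37 °C, 5 % CO2; calcimycin 100 µM final, 30 min at 37 °C; spun 2000 rpm 5 min at 4 °C. Supernatant LTB4 measured by HTRF competition (LTB4-XL665 plus anti-LTB4 cryptate, 2 h room temperature). Geometric mean (n ≥ 3) of duplicate 10-point curves.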

[2] = biological target: T1, Arachidonate 5-lipoxygenase-activating protein; assay: Displacement of [125I]-L-691831 from human FLAP expressed in insect SF9 cell membranes after 2 hrs by Topcount analysis
[3] = Aqueous equilibrium solubility of the compound in crystalline form in citric acid/disodium phosphate buffer at pH 6.8 after 24 hrs of rotation by HPLC analysis; assay type: physicochemical
Procedure, shortened: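 Saturated solution of crystalline material in citric acid/disodium phosphate buffer pH 6.8 rotated 24 h; after centrifugation and filtration, dissolved concentration measured by HPLC.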

[4] = biological target: T2, Cytochrome P450 2C9 (Homo sapiens, UniProt P11712); assay: Inhibition of CYP2C9 in human liver microsomes using dichlofenac as substrate preincubated for 10 mins followed by NADPH addition measured after 6 mins; assay type: ADME
Procedure, shortened: (§1)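 Human liver microsomes (0.05 mg/mL protein) with cocktail substrates: 4 µM diclofenac (2C9), 3 µM dextromethorphan (2D6), 2.5 µM midazolam (3A4). Compound in 0.1 M potassium phosphate pH 7.4 preincubated 10 min at 37 °C; NADPH added, reaction 6 min at 37 °C.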

[5] = biological target: T3, Cytochrome P450 2D6 (Homo sapiens, UniProt P10635); assay: Inhibition of CYP2D6 in human liver microsomes using dextromethorphan as substrate preincubated for 10 mins followed by NADPH addition measured after 6 mins; assay type: ADME; procedure, shortened: as §1
[6] = biological target: T4, Arachidonate 5-lipoxygenase-activating protein (Mus musculus, UniProt P30355); assay: Inhibition of FLAP in calcimycin-stimulated mouse whole blood assessed as inhibition of LTB4 synthesis preincubated for 15 mins followed by calcimycin stimulation measured after 30 mins
T4 sequence (P30355 whole entry): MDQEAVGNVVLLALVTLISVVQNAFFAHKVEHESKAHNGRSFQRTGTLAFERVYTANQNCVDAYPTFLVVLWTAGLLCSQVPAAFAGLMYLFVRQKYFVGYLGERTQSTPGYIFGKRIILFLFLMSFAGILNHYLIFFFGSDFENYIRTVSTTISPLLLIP
Procedure, shortened: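 Mouse whole blood run by the same protocol as the human whole blood LTB4 assay (compound 15 min at 37 °C, 100 µM final calcimycin 30 min, HTRF LTB4 read-out). Geometric mean (n ≥ 3) of duplicate 8-point curves.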

[7] = Metabolic stability in human liver microsomes at 1 uM preincubated for 10 mins followed by NADPH addition measured over 60 mins by LC/MS analysis relative to hepatic blood flow; assay type: ADME; details: read-out: Stability
Procedure, shortened: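 Human liver microsomes (1 mg/mL protein) with test compound at 1 µM, preincubated 10 min at 37 °C before adding NADPH. Remaining compound followed over a 0–60 min time course, as duplicate 8-timepoint curves. The slope of ln(% remaining) against time gives clearance, expressed as percent of hepatic blood flow.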

[8] = biological target: T5, Cytochrome P450 3A4 (Homo sapiens, UniProt P08684); assay: Inhibition of CYP3A4 in human liver microsomes using midazolam as substrate preincubated for 10 mins followed by NADPH addition measured after 6 mins; assay type: ADME; procedure, shortened: as §1
[9] = biological target: hERG (KCNH2) (Homo sapiens, UniProt Q12809); assay: Inhibition of human ERG expressed in HEK293 cells assessed as change in tail current at 11 uM by manual patch clamp assay relative to control; assay type: cell-based; details: HEK293 cells that express hERG
Procedure, shortened: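 Whole-cell manual patch clamp on HEK293 cells stably expressing human ERG, at room temperature (20-22 °C) in a perfusion chamber. Change in hERG tail current amplitude during the hyperpolarizing step measured with escalating compound concentrations.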

[10] = biological target: T2, Cytochrome P450 2C9; assay: Inhibition of CYP2C9 in human liver microsomes using dichlofenac as substrate at 30 uM preincubated for 10 mins followed by NADPH addition measured after 6 mins; assay type: ADME; details: 0.1 h
[11] = biological target: T3, Cytochrome P450 2D6; assay: Inhibition of CYP2D6 in human liver microsomes using dextromethorphan as substrate at 30 uM preincubated for 10 mins followed by NADPH addition measured after 6 mins; assay type: ADME; details: 0.1 h
[12] = biological target: T5, Cytochrome P450 3A4; assay: Inhibition of CYP3A4 in human liver microsomes using midazolam as substrate at 30 uM preincubated for 10 mins followed by NADPH addition measured after 6 mins; assay type: ADME; details: 0.1 h

T3 sequence (P10635 whole entry): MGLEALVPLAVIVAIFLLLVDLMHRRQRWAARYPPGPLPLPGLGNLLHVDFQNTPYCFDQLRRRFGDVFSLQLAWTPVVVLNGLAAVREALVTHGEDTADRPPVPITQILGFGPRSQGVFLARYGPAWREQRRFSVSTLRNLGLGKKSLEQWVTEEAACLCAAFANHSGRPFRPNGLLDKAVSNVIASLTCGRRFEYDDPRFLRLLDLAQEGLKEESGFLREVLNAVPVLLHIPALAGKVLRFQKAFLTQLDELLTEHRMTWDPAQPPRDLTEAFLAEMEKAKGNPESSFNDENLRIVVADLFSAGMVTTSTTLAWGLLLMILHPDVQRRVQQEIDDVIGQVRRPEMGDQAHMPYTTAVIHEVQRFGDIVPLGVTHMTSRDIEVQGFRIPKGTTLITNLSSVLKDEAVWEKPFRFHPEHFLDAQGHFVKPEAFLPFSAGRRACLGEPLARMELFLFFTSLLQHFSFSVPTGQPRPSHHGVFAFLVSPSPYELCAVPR
Chain of hERG (KCNH2) (Q12809 whole entry, the tested form may be a part): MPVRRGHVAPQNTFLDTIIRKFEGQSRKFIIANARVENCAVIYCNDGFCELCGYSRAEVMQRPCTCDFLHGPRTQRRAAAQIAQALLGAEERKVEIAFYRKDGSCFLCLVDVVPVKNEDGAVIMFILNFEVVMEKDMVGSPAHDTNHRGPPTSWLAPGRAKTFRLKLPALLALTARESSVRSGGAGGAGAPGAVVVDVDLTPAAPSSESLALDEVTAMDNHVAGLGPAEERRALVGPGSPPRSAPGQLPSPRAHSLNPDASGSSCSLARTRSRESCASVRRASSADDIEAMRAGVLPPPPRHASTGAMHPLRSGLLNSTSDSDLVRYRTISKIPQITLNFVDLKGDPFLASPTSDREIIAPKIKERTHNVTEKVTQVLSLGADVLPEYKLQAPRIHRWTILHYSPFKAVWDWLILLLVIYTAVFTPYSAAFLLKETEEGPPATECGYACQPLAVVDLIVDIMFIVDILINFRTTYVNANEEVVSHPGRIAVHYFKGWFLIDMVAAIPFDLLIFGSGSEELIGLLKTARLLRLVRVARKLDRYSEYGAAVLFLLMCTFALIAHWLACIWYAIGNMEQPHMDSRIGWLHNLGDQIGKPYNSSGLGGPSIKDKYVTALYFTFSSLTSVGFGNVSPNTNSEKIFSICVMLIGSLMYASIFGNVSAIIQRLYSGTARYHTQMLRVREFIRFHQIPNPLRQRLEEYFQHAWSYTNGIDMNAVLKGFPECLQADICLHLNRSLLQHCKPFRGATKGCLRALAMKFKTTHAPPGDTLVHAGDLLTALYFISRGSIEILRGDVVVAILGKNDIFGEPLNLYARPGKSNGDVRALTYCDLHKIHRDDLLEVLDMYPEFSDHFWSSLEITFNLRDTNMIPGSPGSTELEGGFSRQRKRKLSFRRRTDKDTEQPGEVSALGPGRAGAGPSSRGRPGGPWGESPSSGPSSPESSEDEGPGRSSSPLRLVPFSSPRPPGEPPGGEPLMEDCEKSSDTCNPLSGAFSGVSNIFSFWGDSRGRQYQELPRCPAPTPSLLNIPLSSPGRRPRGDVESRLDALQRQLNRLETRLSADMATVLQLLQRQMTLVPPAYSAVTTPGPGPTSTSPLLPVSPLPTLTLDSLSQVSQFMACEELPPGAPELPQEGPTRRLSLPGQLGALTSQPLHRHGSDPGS
T5 sequence (P08684 whole entry): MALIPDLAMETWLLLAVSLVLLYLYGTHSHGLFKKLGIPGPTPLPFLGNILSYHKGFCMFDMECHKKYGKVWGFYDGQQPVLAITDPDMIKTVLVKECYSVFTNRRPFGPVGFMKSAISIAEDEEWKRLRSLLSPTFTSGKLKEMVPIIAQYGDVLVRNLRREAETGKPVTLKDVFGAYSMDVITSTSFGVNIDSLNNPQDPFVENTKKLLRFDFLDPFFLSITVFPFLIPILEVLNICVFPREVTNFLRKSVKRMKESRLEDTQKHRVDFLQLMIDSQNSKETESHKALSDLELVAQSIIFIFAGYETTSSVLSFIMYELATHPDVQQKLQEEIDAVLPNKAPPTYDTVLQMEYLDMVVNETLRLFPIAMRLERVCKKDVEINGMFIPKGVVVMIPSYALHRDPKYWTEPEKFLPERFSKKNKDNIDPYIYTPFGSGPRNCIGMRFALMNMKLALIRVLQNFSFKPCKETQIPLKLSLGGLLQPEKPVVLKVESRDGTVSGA
T2 sequence (P11712 whole entry): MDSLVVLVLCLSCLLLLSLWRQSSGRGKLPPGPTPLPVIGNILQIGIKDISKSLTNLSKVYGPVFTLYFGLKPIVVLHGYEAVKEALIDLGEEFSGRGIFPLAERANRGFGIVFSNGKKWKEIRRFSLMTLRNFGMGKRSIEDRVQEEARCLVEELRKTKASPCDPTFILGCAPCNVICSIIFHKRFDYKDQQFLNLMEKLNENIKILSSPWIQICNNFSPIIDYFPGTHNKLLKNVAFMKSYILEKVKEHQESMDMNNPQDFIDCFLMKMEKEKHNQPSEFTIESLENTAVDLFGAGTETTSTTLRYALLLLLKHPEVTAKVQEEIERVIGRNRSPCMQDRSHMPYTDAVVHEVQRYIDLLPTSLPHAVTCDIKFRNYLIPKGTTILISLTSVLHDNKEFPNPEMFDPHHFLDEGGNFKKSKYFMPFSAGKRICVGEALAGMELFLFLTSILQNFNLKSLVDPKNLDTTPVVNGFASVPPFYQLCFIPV

Row | SMILES | IC50 [1] | also measured
1 | Nc1ncc(-c2ccc(C3(c4noc(-c5cnccn5)n4)CCC3)cc2)cn1 | 360 nM | –
2 | CNc1ncc(-c2ccc([C@](C)(c3noc(-c4cnn(CC(=O)N(C)C)c4)n3)C3CC3)cc2)cn1 | 30 nM | IC50 [2]: 2.9 nM
3 | Nc1ncc(-c2ccc(C3(c4noc(-c5c[nH]nn5)n4)CCC3)cc2)cn1 | 2100 nM | –
4 | Cn1cc(-c2nc([C@](C)(c3ccc(-c4cnc(N)nc4)cc3)C3CC3)no2)cn1 | 350 nM | –
5 | CC(C)(O)Cn1cc(-c2nc([C@@](C)(c3ccc(-c4cnc(N)nc4)cc3)C3CC3)no2)cn1 | 20 nM | IC50 [2]: 2.1 nM; solubility thermodynamic at 24 h [3]: 32 µg/mL (≈ 71.8 µM); IC50 [4]: 4000 nM; IC50 [5]: > 30000 nM; IC50 [6]: 1500 nM; hepatic extraction ratio at 1 h, 1 µM [7]: 0.24; IC50 [8]: > 30000 nM; inhibition at 11 µM [9]: 16%
6 | CN(C)C(=O)Cn1cc(-c2nc(C3(c4ccc(-c5cnc(N)nc5)cc4)CCC3)no2)cn1 | 81 nM | IC50 [2]: 3.6 nM; solubility thermodynamic at 24 h [3]: 20 µg/mL (≈ 45 µM); inhibition (INH) [10]: Not Active; inhibition (INH) [11]: Not Active
7 | CC(C)C(c1ccc(-c2cnc(N)nc2)cc1)c1noc(-c2cnn(C)c2)n1 (racemic) | 190 nM | –
8 | CN(C)CCn1cc(-c2nc([C@@](C)(c3ccc(-c4cnc(N)nc4)cc3)C3CC3)no2)cn1 | 14 nM | solubility thermodynamic at 24 h [3]: > 1100 µg/mL; IC50 [4]: > 30000 nM; IC50 [5]: 10000 nM; hepatic extraction ratio at 1 h, 1 µM [7]: 0.4; IC50 [8]: > 30000 nM; inhibition at 11 µM [9]: 31%
9 | Nc1ncc(-c2ccc(C3(c4noc(-c5cscn5)n4)CCC3)cc2)cn1 | 200 nM | –
10 | Nc1ncc(-c2ccc(C3(c4noc(-c5ccnnc5)n4)CCC3)cc2)cn1 | 240 nM | –
11 | Nc1ncc(-c2ccc(C3(c4noc(-c5nc[nH]n5)n4)CCC3)cc2)cn1 | 2700 nM | –
12 | CC(C)[C@@](C)(c1ccc(-c2cnc(N)nc2)cc1)c1noc(-c2cnn(C)c2)n1 | 360 nM | –
13 | CS(=O)(=O)Nc1nc(C2(c3ccc(-c4cnc(N)nc4)cc3)CCC2)no1 | > 5000 nM | –
14 | CN(C)CCn1cc(-c2nc(C3(c4ccc(-c5cnc(N)nc5)cc4)CCC3)no2)cn1 | 47 nM | solubility thermodynamic at 24 h [3]: 270 µg/mL (≈ 627 µM); IC50 [4]: 7000 nM; IC50 [5]: 10000 nM; inhibition (INH) [12]: Not Active
15 | Nc1ncc(-c2ccc(C3(c4noc(-c5cnn(CC(=O)O)c5)n4)CCC3)cc2)cn1 | > 5000 nM | IC50 [2]: 18 nM
16 | Nc1ncc(-c2ccc(C3(c4noc(-c5cccnc5)n4)CCC3)cc2)cn1 | 250 nM | –
17 | CC(C)(O)Cn1cc(-c2nc(C3(c4ccc(-c5cnc(N)nc5)cc4)CCC3)no2)cn1 | – | solubility thermodynamic at 24 h [3]: 3.1 µg/mL (≈ 7.18 µM); IC50 [4]: 6000 nM; IC50 [5]: 3000 nM; IC50 [8]: > 30000 nM; inhibition at 11 µM [9]: 51%
18 | Cn1cc(-c2nc(C3(c4ccc(-c5cnc(N)nc5)cc4)CC(C)(C)C3)no2)cn1 | 1500 nM | –
19 | CC(C)Nc1ncc(-c2ccc([C@](C)(c3noc(-c4cnn(CC(=O)N(C)C)c4)n3)C3CC3)cc2)cn1 | > 50000 nM | IC50 [2]: > 1000 nM
20 | CCNc1nc(C2(c3ccc(-c4cnc(N)nc4)cc3)CCC2)no1 | 460 nM | –
21 | NCCn1cc(-c2nc(C3(c4ccc(-c5cnc(N)nc5)cc4)CCC3)no2)cn1 | 240 nM | –
22 | Cn1cc(-c2nc(Cc3ccc(-c4cnc(N)nc4)cc3)no2)cn1 | > 5000 nM | IC50 [2]: > 1000 nM

Row | SMILES | IC50 [1] | also measured
23 | Nc1ncc(-c2ccc(C3(c4noc(-c5ccncn5)n4)CCC3)cc2)cn1 | 820 nM | –
24 | Cn1cc(-c2nc(C3(c4ccc(-c5cnc(N)nc5)cc4)CC3)no2)cn1 | 2200 nM | –
25 | Nc1ncc(-c2ccc(C3(c4noc(-c5cncnc5)n4)CCC3)cc2)cn1 | 340 nM | –
26 | Nc1ncc(-c2ccc(C3(c4noc(-c5c[nH]cn5)n4)CCC3)cc2)cn1 | 270 nM | –
27 | Nc1ncc(-c2ccc(C3(c4noc(-c5cocn5)n4)CCC3)cc2)cn1 | 310 nM | –
28 | Cn1cc(-c2nc([C@@](C)(c3ccc(-c4cnc(N)nc4)cc3)C3CC3)no2)cn1 | 15 nM | –
29 | Nc1ncc(-c2ccc(C3(c4noc(-c5ccccc5)n4)CCC3)cc2)cn1 | 470 nM | –
30 | COCCn1cc(-c2nc(C3(c4ccc(-c5cnc(N)nc5)cc4)CCC3)no2)cn1 | – | solubility thermodynamic at 24 h [3]: 9.3 µg/mL (≈ 22.3 µM)
31 | Nc1ncc(-c2ccc(C3(c4noc(-c5cn[nH]c5)n4)CCC3)cc2)cn1 | 110 nM | solubility thermodynamic at 24 h [3]: 0.4 µg/mL (≈ 1.11 µM)
32 | CN(C)C(=O)Cn1cc(-c2nc([C@@](C)(c3ccc(-c4ccc(N)nc4)cc3)C3CC3)no2)cn1 | 66 nM | –
33 | CC(C)C(C)(c1ccc(-c2cnc(N)nc2)cc1)c1noc(-c2cnn(C)c2)n1 (racemic) | 46 nM | –
34 | CCNc1ncc(-c2ccc(C(C)(c3noc(-c4cnn(CC(=O)N(C)C)c4)n3)C3CC3)cc2)cn1 (racemic) | 1000 nM | –
35 | Cn1cc(-c2nc(C3(c4ccc(-c5cnc(N)nc5)cc4)CCC3)no2)cn1 | – | solubility thermodynamic at 24 h [3]: 0.03 µg/mL (≈ 0.0803 µM)
36 | Nc1ncc(-c2ccc(C3(c4noc(-c5cccnn5)n4)CCC3)cc2)cn1 | 400 nM | –
37 | CC(C)[C@](C)(c1ccc(-c2cnc(N)nc2)cc1)c1noc(-c2cnn(C)c2)n1 | 33 nM | –
38 | Cn1cc(-c2nc([C@](C)(c3ccc(-c4cnc(N)nc4)cc3)C3CCC3)no2)cn1 | 3200 nM | –
39 | Cn1cc(-c2nc(C(C)(C)c3ccc(-c4cnc(N)nc4)cc3)no2)cn1 | 93 nM | –
40 | Nc1ncc(-c2ccc(C3(c4noc(-c5cc[nH]n5)n4)CCC3)cc2)cn1 | 160 nM | –
41 | Cn1cc(-c2nc([C@@](C)(c3ccc(-c4cnc(N)nc4)cc3)C3CCC3)no2)cn1 | 91 nM | –
42 | CN(C)C(=O)Cn1cc(-c2nc([C@@](C)(c3ccc(-c4cnc(N)cn4)cc3)C3CC3)no2)cn1 | 73 nM | –
43 | Nc1ncc(-c2ccc(C3(c4noc(-c5ccc[nH]c5=O)n4)CCC3)cc2)cn1 | > 5000 nM | –
